Test results taken from article PMC8296307 (Epilepsy research, 2021).
Where two headings read alike, the source gives them in different places.

Tests used:
[1] = system: juvenile Fmr1 knockout mice; details: ref Armstrong et al., 2020; cited from earlier work
m5-HT2A [2] = target: T1, m5-HT2A (Mus musculus, UniProt P35363); assay: Radioligand competition binding, [3H]Ketanserin, m5-HT2A in HEK293 membranes
h5-HT2C-INI [3] = target: T2, h5-HT2C-INI (Homo sapiens, UniProt P28335); assay type: binding; details: [3H]Mesulergine, one-site fit Ki
T2 sequence (P28335 33-458): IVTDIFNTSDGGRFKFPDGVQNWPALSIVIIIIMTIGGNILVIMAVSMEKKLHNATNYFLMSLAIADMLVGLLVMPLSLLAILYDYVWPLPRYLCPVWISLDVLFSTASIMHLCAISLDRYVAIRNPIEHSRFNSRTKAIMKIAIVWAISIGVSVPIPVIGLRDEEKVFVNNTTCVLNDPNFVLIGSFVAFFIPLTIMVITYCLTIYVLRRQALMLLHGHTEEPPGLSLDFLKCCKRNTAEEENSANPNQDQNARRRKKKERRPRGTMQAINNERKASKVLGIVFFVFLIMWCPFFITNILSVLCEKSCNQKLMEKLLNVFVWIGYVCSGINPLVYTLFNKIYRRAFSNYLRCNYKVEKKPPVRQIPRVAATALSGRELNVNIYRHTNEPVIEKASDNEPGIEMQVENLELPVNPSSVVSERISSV

m5-HT2C-VNV [4] = target: T3, m5-HT2C-VNV (Mus musculus, UniProt P34968, I157V/I161V); assay type: binding
T3 sequence (P34968 33-459 I157V/I161V): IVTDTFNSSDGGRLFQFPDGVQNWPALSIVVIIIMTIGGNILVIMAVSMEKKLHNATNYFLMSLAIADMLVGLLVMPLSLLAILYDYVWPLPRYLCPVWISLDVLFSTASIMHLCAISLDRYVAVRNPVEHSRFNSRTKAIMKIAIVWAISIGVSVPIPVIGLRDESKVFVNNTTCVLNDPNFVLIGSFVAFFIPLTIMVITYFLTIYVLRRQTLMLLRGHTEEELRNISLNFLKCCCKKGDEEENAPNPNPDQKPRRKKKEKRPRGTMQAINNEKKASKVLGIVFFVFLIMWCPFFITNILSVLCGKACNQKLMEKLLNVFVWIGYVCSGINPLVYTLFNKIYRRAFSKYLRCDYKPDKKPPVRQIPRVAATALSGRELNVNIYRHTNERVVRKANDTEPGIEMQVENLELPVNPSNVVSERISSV

h5-HT2A = h5-HT2A (Homo sapiens, UniProt P28223); assay: 5-HT2AR-mediated phosphoinositide hydrolysis, h5-HT2A in HEK293 cells; assay type: cell-based; details: relative to 5-HT
Sequence of h5-HT2A (P28223 whole entry): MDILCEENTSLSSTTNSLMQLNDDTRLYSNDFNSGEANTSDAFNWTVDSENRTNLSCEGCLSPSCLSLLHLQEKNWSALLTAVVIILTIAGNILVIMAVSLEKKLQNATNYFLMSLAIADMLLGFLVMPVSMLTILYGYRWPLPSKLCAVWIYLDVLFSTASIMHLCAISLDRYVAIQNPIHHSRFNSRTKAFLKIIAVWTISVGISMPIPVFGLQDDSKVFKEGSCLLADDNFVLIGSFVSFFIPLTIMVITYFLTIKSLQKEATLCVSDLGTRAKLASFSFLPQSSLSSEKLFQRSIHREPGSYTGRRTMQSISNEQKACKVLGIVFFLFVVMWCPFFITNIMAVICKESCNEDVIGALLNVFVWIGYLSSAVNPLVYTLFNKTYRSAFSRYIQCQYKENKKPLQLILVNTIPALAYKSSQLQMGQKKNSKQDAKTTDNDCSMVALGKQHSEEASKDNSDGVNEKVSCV

m5-HT2A [5] = target: T1, m5-HT2A; assay: 5-HT2AR-mediated phosphoinositide hydrolysis, m5-HT2A in HEK293 cells; assay type: cell-based
h5-HT2C-INI [6] = target: T2, h5-HT2C-INI; assay: 5-HT2CR-mediated phosphoinositide hydrolysis, h5-HT2C-INI in HEK293 cells; assay type: cell-based; details: for agonist efficacy: relative to 5-HT
m5-HT2C-VNV [7] = target: T3, m5-HT2C-VNV; assay: 5-HT2CR-mediated phosphoinositide hydrolysis, m5-HT2C-VNV in HEK293 cells; assay type: cell-based; details: for agonist efficacy: relative to 5-HT
C57BL/6J mice [8] = assay: DOI-elicited head-twitch response; assay type: in vivo, mouse; details: for HTR (mean count): 10-minute session
In short: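 C57BL/6J mice were acclimated to the testing room for ≥60 min. They then received s.c. vehicle (Milli-Q water) or test compound (1, 3 or 5.6 mg/kg), followed 10 min later by s.c. 5-HT2R agonist challenge (1.0 mg/kg). After a further 10 min, mice were placed in the open field for a 10-min session. Head twitches (rapid, discrete head jerks) were counted with a tally counter by an observer blind to treatment.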

[9] = system: juvenile Fmr1 knockout mice; assay: Audiogenic seizures; assay type: in vivo, mouse; details: for lethality: vehicle 60%; for seizure prevalence (TCS): vehicle 70%; for mean WRJ duration (± SD): vehicle 10 (±5)
C57BL/6J mice [10] = assay: Locomotor activity in open field; assay type: in vivo, mouse
C57BL/6J mice [11] = assay: Head-twitch response; assay type: in vivo, mouse; details: vehicle 2.6
[12] = steady-state clinical dosing of 10 mg twice daily in monkeys; ref FDA briefing document NDA22529; cited from earlier work
[13] = phosphoinositide hydrolysis, mean
[14] = phosphoinositide hydrolysis, mean (95% CI)
[15] = 30 mg/kg i.p., 30 min before test
[16] = lorcaserin 5.6 mg/kg with M100907 0.03 mg/kg pretreatment

T1 sequence (P35363 whole entry): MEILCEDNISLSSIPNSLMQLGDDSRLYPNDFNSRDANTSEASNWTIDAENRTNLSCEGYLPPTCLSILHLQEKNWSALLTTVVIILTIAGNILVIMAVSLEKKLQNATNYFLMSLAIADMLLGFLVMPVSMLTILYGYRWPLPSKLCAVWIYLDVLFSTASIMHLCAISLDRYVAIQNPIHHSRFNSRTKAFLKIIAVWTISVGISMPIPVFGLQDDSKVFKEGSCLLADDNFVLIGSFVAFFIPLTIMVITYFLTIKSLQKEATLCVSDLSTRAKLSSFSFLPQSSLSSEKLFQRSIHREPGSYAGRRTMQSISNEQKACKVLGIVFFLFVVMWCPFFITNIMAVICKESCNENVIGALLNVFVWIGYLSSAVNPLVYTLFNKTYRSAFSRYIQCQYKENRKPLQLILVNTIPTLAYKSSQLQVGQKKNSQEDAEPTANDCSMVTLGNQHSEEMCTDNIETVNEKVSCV

CN(C)[C@H]1CCc2c(cccc2-c2ccccc2F)C1 [FPT, (S)-5-(2’-Fluorophenyl)-N,N-dimethyl-1,2,3,4-tetrahydronaphthalen-2-amine]
prevention of AGSs [1]: completely prevents AGSs

COc1cc(CC(C)N)c(OC)cc1I (racemic) [DOI, (±)-2,5-dimethoxy-4-iodoamphetamine]
Ki (m5-HT2A [2]; [3H]Ketanserin, one-site fit Ki, mean): 0.033 µM | pKi (95% CI) (m5-HT2A [2]; [3H]Ketanserin, one-site fit Ki, mean (95% CI)): 7.48 (7.54 to 7.42) | pKi (95% CI) at the high-affinity site (m5-HT2A [2]; two-site fit Ki model): 8.01 (8.70 to 7.64) | pKi (95% CI) at the low-affinity site (m5-HT2A [2]; two-site fit Ki model): 7.02 (7.32 to 6.30) | Ki (h5-HT2C-INI [3]; mean): 0.096 µM | pKi (95% CI) (h5-HT2C-INI [3]; mean (95% CI)): 7.02 (7.11 to 6.93) | Ki (m5-HT2C-VNV [4]; [3H]Mesulergine, one-site fit Ki, mean): 0.065 µM | pKi (95% CI) (m5-HT2C-VNV [4]; [3H]Mesulergine, one-site fit Ki, mean (95% CI)): 7.19 (7.28 to 7.10) | agonist efficacy (h5-HT2A): full efficacy h5-HT2AR agonist activity | EC50 (m5-HT2A [5]; [13]): 0.001 µM | pEC50 (95% CI) (m5-HT2A [5]; [14]): 9.00 (9.44 to 8.57) | agonist efficacy (m5-HT2A [5]; relative to 5-HT): full efficacy m5-HT2AR agonist activity | EC50 (h5-HT2C-INI [6]; [13]): 0.0041 µM | pEC50 (95% CI) (h5-HT2C-INI [6]; [14]): 8.39 (8.76 to 8.04) | agonist efficacy (h5-HT2C-INI [6]): full agonists | EC50 (m5-HT2C-VNV [7]; [13]): 0.008 µM | pEC50 (95% CI) (m5-HT2C-VNV [7]; [14]): 8.10 (8.41 to 7.80) | agonist efficacy (m5-HT2C-VNV [7]): full agonists | HTR (mean count) (C57BL/6J mice [8]; DOI 1 mg/kg s.c. alone): 37.6 | more HTRs than SB242084 plus lorcaserin (C57BL/6J mice [8]; DOI 1 mg/kg vs SB242084 plus lorcaserin 3 mg/kg): 5 fold

CN1C[C@@H](NS(=O)(=O)N(C)C)C[C@@H]2c3cccc4c3c(cn4C)C[C@H]21 [Mesulergine]
Ki (m5-HT2C-VNV [4]): 0.00339 µM

COc1cccc([C@H](O)C2CCN(CCc3ccc(F)cc3)CC2)c1OC [M100907]
lethality ([9]; 0.03 mg/kg i.p. alone): 88% | seizure prevalence (TCS) ([9]; 0.03 mg/kg i.p. alone): 100%

O=C(c1ccc(F)cc1)C1CCN(CCn2c(=O)[nH]c3ccccc3c2=O)CC1 [Ketanserin]
Ki (m5-HT2A [2]; pKi (95% CI), [3H]Ketanserin, one-site fit Ki, mean (95% CI)): 0.00269 µM

Cc1cc2c(cc1Cl)N(C(=O)Nc1ccc(Oc3cccnc3C)nc1)CC2 [SB242084]
effect on lorcaserin (3 mg/kg) reduced locomotor activity (C57BL/6J mice [10]; SB242084 0.5 mg/kg and 1 mg/kg s.c.): overturned

Cc1cccc(C#Cc2ccccc2)n1 [MPEP, 2-methyl-6-(phenylethynyl)pyridine]
lethality [9, 15]: 12% | seizure prevalence (TCS) [9, 15]: 12% | mean latency (± SD) to first episode of WRJ ([9]; 30 mg/kg, vehicle 36 (±11)): 160 (±19) seconds

C[C@H]1CNCCc2ccc(Cl)cc21 [Lorcaserin]
Ki (m5-HT2A [2]; Ki, [3H]Ketanserin, one-site fit Ki, mean): 4.46 µM | Ki (m5-HT2C-VNV [4]): 0.741 µM | EC50 (m5-HT2A [5]; EC50, phosphoinositide hydrolysis, mean): 0.212 µM | Emax (m5-HT2A [5]; HEK293): 84.6% | EC50 (m5-HT2A [5]; pEC50 (95% CI), phosphoinositide hydrolysis, mean (95% CI)): 0.209 µM | agonist efficacy (h5-HT2C-INI [6]): full agonists | EC50 (m5-HT2C-VNV [7]): 0.0158 µM | agonist efficacy (m5-HT2C-VNV [7]): full agonists | lethality ([9]; 1 mg/kg i.p.): 67% | seizure prevalence (TCS) ([9]; 1 mg/kg i.p.): 83% | lethality ([9]; 3 mg/kg i.p.): 28% | seizure prevalence (TCS) ([9]; 3 mg/kg i.p.): 56% | attenuation of AGS lethality ([9]; 3 mg/kg, relative to vehicle, not significant (P=0.06)): 32% | attenuation of AGS prevalence ([9]; 3 mg/kg, relative to vehicle, not significant (P=0.5)): 14% | mean WRJ duration (± SD) ([9]; 5.6 mg/kg alone): 19 (±12) seconds | lethality ([9]; 5.6 mg/kg i.p.): 78% | seizure prevalence (TCS) ([9]; 5.6 mg/kg i.p.): 94% | mean WRJ duration (± SD) ([9]; 5.6 mg/kg in combination with M100907 0.03 mg/kg): 20 (±14) seconds | mean TCS onset latency (± SD) ([9]; 5.6 mg/kg, vehicle 41 (±8)): 58 (±21) seconds | lethality ([9]; 10 mg/kg i.p.): 78% | seizure prevalence (TCS) ([9]; 10 mg/kg i.p.): 89% | effect on WRJ latency ([9]; 1, 3, 5.6, 10 mg/kg): did not affect WRJ latency | prevention of AGSs ([9]; 1-10 mg/kg i.p.): ineffective at preventing AGSs | lethality [9, 16]: 50% | seizure prevalence (TCS) [9, 16]: 90% | behaviours observed in treated animals ([9]; some animals that received lorcaserin): purposeless oral movements | HTR (mean count) (C57BL/6J mice [11]; 3 mg/kg s.c. alone): 4.1 | HTR (mean count) (C57BL/6J mice [11]; lorcaserin 3 mg/kg with SB242084 0.5 mg/kg s.c.): 7 | HTR (mean count) (C57BL/6J mice [11]; lorcaserin 3 mg/kg with SB242084 1 mg/kg s.c.): 6.3 | HTR (mean count) (C57BL/6J mice [8]; lorcaserin 3 mg/kg plus DOI 1 mg/kg): 44.1 | HTR (mean count) (C57BL/6J mice [8]; lorcaserin 5.6 mg/kg plus DOI 1 mg/kg): 44.9 | effect on locomotor activity (C57BL/6J mice [10]; 3 mg/kg s.c. alone, relative to vehicle (P<0.0001)): significantly reduced locomotor activity | effect on locomotor activity (C57BL/6J mice [10]; lorcaserin 3 mg/kg combined with SB242084 0.5 mg/kg, relative to vehicle (P=0.0003)): significantly enhanced locomotor activity | brain concentrations [12]: ~ 1.7 μM
